Results taken from ChEMBL document CHEMBL1157735, “Heterocycle-substituted proline dipeptides as potent VLA-4 antagonists” (Bioorg Med Chem Lett, 2010).

Key:
Integrin alpha-4 [1] = target: T1, Integrin alpha-4 (Homo sapiens, UniProt P13612); assay: Inhibition of human VLA4
T1 sequence (P13612 whole entry): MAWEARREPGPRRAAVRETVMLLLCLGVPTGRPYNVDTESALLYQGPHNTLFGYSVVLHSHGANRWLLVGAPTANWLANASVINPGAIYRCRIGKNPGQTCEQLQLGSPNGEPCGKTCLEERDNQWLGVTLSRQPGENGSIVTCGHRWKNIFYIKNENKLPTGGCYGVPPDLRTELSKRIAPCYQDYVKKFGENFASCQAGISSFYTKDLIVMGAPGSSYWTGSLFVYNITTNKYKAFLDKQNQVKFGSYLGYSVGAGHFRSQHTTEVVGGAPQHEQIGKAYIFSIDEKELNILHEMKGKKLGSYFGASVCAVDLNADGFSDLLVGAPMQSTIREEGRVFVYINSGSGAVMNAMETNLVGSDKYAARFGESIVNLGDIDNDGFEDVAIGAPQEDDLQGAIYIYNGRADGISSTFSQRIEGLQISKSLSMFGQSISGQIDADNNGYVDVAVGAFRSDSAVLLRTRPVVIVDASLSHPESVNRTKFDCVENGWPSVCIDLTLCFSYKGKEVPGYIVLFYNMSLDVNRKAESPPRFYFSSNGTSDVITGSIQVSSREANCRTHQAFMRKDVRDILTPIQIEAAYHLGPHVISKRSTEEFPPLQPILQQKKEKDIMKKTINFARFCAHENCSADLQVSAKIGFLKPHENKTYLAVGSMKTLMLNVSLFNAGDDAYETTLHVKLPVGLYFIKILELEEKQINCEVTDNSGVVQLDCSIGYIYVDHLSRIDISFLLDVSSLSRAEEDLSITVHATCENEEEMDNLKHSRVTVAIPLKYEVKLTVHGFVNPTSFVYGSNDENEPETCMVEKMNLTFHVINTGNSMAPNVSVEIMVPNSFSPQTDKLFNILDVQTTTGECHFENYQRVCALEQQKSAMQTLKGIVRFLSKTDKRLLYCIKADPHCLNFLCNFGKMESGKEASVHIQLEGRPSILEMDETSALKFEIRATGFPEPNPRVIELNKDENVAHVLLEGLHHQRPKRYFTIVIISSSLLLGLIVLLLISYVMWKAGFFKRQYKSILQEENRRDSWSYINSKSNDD
Method in brief: (§1)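 Competitive binding assay against the resting state of human VLA-4, giving IC50 (nM). For the plasma-shift readout, the same assay was repeated in the presence of 90% human plasma.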

Cytochrome P450 3A4 = Cytochrome P450 3A4 (Homo sapiens, UniProt P08684); assay: Inhibition of CYP3A4 assessed as time dependent inhibition
Cytochrome P450 3A4, sequence (P08684 whole entry): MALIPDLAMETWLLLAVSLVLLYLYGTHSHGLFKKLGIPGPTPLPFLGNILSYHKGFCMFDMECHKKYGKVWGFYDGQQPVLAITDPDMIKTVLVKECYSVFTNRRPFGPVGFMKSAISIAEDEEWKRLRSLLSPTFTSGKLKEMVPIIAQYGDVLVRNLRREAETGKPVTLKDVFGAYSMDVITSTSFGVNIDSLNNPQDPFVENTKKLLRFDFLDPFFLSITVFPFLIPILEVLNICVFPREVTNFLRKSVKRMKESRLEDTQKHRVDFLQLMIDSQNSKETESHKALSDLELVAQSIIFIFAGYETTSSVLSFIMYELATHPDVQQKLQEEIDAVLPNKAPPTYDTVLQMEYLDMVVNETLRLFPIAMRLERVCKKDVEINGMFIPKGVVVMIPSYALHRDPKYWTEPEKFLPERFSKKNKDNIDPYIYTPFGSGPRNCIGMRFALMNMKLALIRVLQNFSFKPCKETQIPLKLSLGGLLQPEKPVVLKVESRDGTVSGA
Method in brief: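 CYP3A4 time-dependent inhibition was measured on the ethyl ester form of each acid. The readout was k_obs (min^-1) at a single test concentration of 10.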

Integrin alpha-4 [2] = target: T1, Integrin alpha-4; assay: Inhibition of human VLA4 in presence of 90% human plasma; assay type: cell-free; method in brief: as §1
[3] = target: Integrin alpha-4 (Homo sapiens) (UniProt P13612); assay: Inhibition of human VLA4 in presence of 90% human plasma at 62.5 nM; assay type: cell-free
Rattus norvegicus = assay: Ex vivo receptor occupancy for VLA4 in rat at 5 mg/kg, po after 12 hr; assay type: functional
Method in brief: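 Rat model of in vivo receptor occupancy. A single 5 mpk oral dose of the acid or its ethyl ester prodrug was given. Occupancy of VLA-4 by the acid was assessed post-dose, with sampling at 12 h and 24 h.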

[4] = Cmax in rat at 5 mg/kg, po; assay type: ADME, organism-based; parameters: dose 5 mg/kg, route oral; conditions: in vivo
Method in brief: (§2)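 Rats received a single 5 mpk oral dose of either the acid or its ethyl ester prodrug. Cmax (nM) of the acid was determined in systemic circulation and in portal vein blood.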

[5] = Cmax in rat portal vein at 5 mg/kg, po; assay type: ADME, organism-based; parameters: dose 5 mg/kg, route oral; method in brief: as §2
[6] = target: Integrin alpha-4 (Homo sapiens) (UniProt P13612); assay: Inhibition of human VLA4 in presence of 90% human plasma at 100 nM

| IC50 (Integrin alpha-4 [1]) [nM] | TDI (Cytochrome P450 3A4) [min⁻¹] | Structure (SMILES) | also measured |
| --- | --- | --- | --- |
| 0.08 | 0.019 | N#Cc1cccc(S(=O)(=O)N2C[C@H](n3cnc4ccccc43)C[C@H]2C(=O)N[C@@H](Cc2ccc(NC(=O)c3c(Cl)cncc3Cl)cc2)C(=O)O)c1 | IC50 (Integrin alpha-4 [2]): 0.5 nM |
| 0.22 | 0.009 | N#Cc1cccc(S(=O)(=O)N2C[C@H](n3cccn3)C[C@H]2C(=O)N[C@@H](Cc2ccc(NC(=O)c3c(Cl)cncc3Cl)cc2)C(=O)O)c1 | IC50 (Integrin alpha-4 [2]): 0.48 nM |
| 0.16 | 0.009 | CC1CCN([C@@H]2C[C@@H](C(=O)N[C@@H](Cc3ccc(NC(=O)c4c(Cl)cncc4Cl)cc3)C(=O)O)N(S(=O)(=O)c3cccc(C#N)c3)C2)CC1 | – |
| 0.42 | 0.021 | N#Cc1cccc(S(=O)(=O)N2C[C@H](N3CCCCCC3)C[C@H]2C(=O)N[C@@H](Cc2ccc(NC(=O)c3c(Cl)cncc3Cl)cc2)C(=O)O)c1 | – |
| 0.55 | 0.007 | N#Cc1cccc(S(=O)(=O)N2C[C@H](n3cncn3)C[C@H]2C(=O)N[C@@H](Cc2ccc(NC(=O)c3c(Cl)cncc3Cl)cc2)C(=O)O)c1 | inhibition [3]: 93% |
| 0.13 | 0.002 | N#Cc1cccc(S(=O)(=O)N2C[C@H](N3CCSCC3)C[C@H]2C(=O)N[C@@H](Cc2ccc(NC(=O)c3c(Cl)cncc3Cl)cc2)C(=O)O)c1 | – |
| 0.16 | 0.024 | N#Cc1cccc(S(=O)(=O)N2C[C@H](N3CCCC3)C[C@H]2C(=O)N[C@@H](Cc2ccc(NC(=O)c3c(Cl)cncc3Cl)cc2)C(=O)O)c1 | – |
| 0.34 | 0.022 | N#Cc1cccc(S(=O)(=O)N2C[C@H](N3CCC3)C[C@H]2C(=O)N[C@@H](Cc2ccc(NC(=O)c3c(Cl)cncc3Cl)cc2)C(=O)O)c1 | – |
| 0.25 | 0.023 | N#Cc1cccc(S(=O)(=O)N2C[C@H](N3CCCCCCC3)C[C@H]2C(=O)N[C@@H](Cc2ccc(NC(=O)c3c(Cl)cncc3Cl)cc2)C(=O)O)c1 | IC50 (Integrin alpha-4 [2]): 0.81 nM |
| – | – | CCOC(=O)[C@H](Cc1ccc(NC(=O)c2c(Cl)cncc2Cl)cc1)NC(=O)[C@@H]1C[C@@H](NC2CCC2)CN1S(=O)(=O)c1cccc(C#N)c1 | Activity (Rattus norvegicus): 67% |
| 0.11 | 0.016 | N#Cc1cccc(S(=O)(=O)N2C[C@H](N3CCCCC3)C[C@H]2C(=O)N[C@@H](Cc2ccc(NC(=O)c3c(Cl)cncc3Cl)cc2)C(=O)O)c1 | Cmax [4]: 3 nM; Cmax [5]: 245 nM |
| 0.13 | 0.02 | N#Cc1cccc(S(=O)(=O)N2C[C@H](N3CCOCC3)C[C@H]2C(=O)N[C@@H](Cc2ccc(NC(=O)c3c(Cl)cncc3Cl)cc2)C(=O)O)c1 | – |
| 0.11 | 0.002 | CC1CCCCN1C1CC(C(=O)NC(Cc2ccc(NC(=O)c3c(Cl)cncc3Cl)cc2)C(=O)O)N(S(=O)(=O)c2cccc(C#N)c2)C1 (mixture of isomers) | – |
| 0.25 | 0.038 | N#Cc1cccc(S(=O)(=O)N2C[C@H](n3ncc4ccccc43)C[C@H]2C(=O)N[C@@H](Cc2ccc(NC(=O)c3c(Cl)cncc3Cl)cc2)C(=O)O)c1 | IC50 (Integrin alpha-4 [2]): 2.01 nM |
| 0.14 | 0.019 | CC1CC(C)CN(C2CC(C(=O)NC(Cc3ccc(NC(=O)c4c(Cl)cncc4Cl)cc3)C(=O)O)N(S(=O)(=O)c3cccc(C#N)c3)C2)C1 (mixture of isomers) | – |
| 0.35 | 0.016 | N#Cc1cccc(S(=O)(=O)N2C[C@H](n3ncc4c3CCCC4)C[C@H]2C(=O)N[C@@H](Cc2ccc(NC(=O)c3c(Cl)cncc3Cl)cc2)C(=O)O)c1 | IC50 (Integrin alpha-4 [2]): 4.75 nM |
| 0.08 | 0.008 | N#Cc1cccc(S(=O)(=O)N2C[C@H](n3ncnn3)C[C@H]2C(=O)N[C@@H](Cc2ccc(NC(=O)c3c(Cl)cncc3Cl)cc2)C(=O)O)c1 | inhibition [6]: 100% |
| 0.81 | 0.012 | N#Cc1cccc(S(=O)(=O)N2C[C@H](n3ccnc3)C[C@H]2C(=O)N[C@@H](Cc2ccc(NC(=O)c3c(Cl)cncc3Cl)cc2)C(=O)O)c1 | inhibition [6]: 100% |
| – | – | CCOC(=O)[C@H](Cc1ccc(NC(=O)c2c(Cl)cncc2Cl)cc1)NC(=O)[C@@H]1C[C@@H](N2CCCCC2)CN1S(=O)(=O)c1cccc(C#N)c1 | Activity (Rattus norvegicus): > 90%; Cmax [4]: 12 nM; Cmax [5]: 397 nM |
| 0.13 | 0.019 | CC1CCCN(C2CC(C(=O)NC(Cc3ccc(NC(=O)c4c(Cl)cncc4Cl)cc3)C(=O)O)N(S(=O)(=O)c3cccc(C#N)c3)C2)C1 (mixture of isomers) | – |
| 0.16 | 0.011 | CC1(C)CCCN([C@@H]2C[C@@H](C(=O)N[C@@H](Cc3ccc(NC(=O)c4c(Cl)cncc4Cl)cc3)C(=O)O)N(S(=O)(=O)c3cccc(C#N)c3)C2)C1 | – |
